The text below walks through data of PMC4083110 (Molecular & Cellular Proteomics : MCP, 2014).

One experiment addresses T1, PLCG2 SH2 domains (Homo sapiens, UniProt P16885).
T1 sequence (P16885 532-735 limits assumed): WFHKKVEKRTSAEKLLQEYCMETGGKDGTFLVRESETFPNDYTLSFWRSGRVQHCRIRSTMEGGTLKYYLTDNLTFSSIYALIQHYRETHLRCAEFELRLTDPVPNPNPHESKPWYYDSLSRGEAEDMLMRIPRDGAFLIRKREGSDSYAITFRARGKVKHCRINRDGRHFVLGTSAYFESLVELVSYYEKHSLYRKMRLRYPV
In words: FP saturation binding, construct not stated. The settings on record: result in words. A digest of the protocol:
(§1)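 Multi-SH2 genes were used as tandem proteins that kept the linker residues. Automated high-throughput FP saturation binding was run against 178 synthetic phosphopeptides from RTK, GAB1 and androgen receptor tyrosine sites. Millipolarization readings were fitted to P_obs = Pmax·[Protein]/(K_D+[Protein]) by least squares regression to give K_D.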

A further experiment concerns the target T2, RASA1 SH2 domains (Homo sapiens, UniProt P20936).
T2 sequence (P20936 181-441 limits assumed): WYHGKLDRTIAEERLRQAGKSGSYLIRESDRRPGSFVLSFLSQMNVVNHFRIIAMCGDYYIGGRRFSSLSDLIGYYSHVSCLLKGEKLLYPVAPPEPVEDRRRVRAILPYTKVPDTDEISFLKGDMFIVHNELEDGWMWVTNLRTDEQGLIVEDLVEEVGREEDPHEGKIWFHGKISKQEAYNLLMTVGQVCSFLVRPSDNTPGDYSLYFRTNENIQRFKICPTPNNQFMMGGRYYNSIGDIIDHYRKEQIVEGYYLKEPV
In words: FP saturation binding, construct not stated. As to conditions: result in words. The procedure, abridged:
as §1

Another experiment deals with T3, PLCG1 SH2 domains (Homo sapiens, UniProt P19174).
T3 sequence (P19174 550-756 limits assumed): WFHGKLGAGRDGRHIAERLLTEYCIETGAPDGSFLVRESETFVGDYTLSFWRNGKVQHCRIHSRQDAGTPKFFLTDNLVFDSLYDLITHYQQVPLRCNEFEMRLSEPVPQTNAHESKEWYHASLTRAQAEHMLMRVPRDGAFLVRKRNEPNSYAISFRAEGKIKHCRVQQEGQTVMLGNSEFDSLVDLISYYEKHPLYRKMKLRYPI
In words: FP saturation binding, construct not stated. The settings on record: result in words. A digest of the protocol:
as §1

A further experiment concerns the target SRC SH2 domain (Homo sapiens, UniProt P12931). In words: FP saturation binding. As to conditions: result in words. The procedure, abridged:
as §1

For experiment [1], the system named is PIK3R-derived SH2 domains. In words: FP saturation binding, domain family. The settings on record: FP, result in words. Also noted: species or system human. A digest of the protocol: as §1
In experiment [2] the test system is c-Src family kinase SH2 domains. As to the kind of experiment: FP saturation binding, domain family. Also noted: species or system human. The settings on record: result in words. A digest of the protocol: as §1
For experiment [3], the target named is PIK3R3 (C-terminal domain), PIK3R3.C (Homo sapiens, UniProt Q92569). In words: FP saturation binding. As to conditions: result in words. A digest of the protocol: as §1
Experiment [4] addresses PLCG1 (NC tandem domain), PLCG1.NC (Homo sapiens, UniProt P19174). As to the kind of experiment: FP saturation binding. The settings on record: result in words. A digest of the protocol: as §1
For experiment [5], the system named is 93 SH2 domains and 2 phosphotyrosine binding (PTB) domains. In words: High throughput FP, whole domain panel. Also on record: species or system human. As to conditions: result in words. A digest of the protocol: as §1

“Also recorded” adds a separate entry of the source.

With QSRDXYNFPLALd [AR Tyr(P)-362], the “recruitment of PLCG2 SH2 domains” value at PLCG2 SH2 domains is reported as “recruitment sites”. Further, at RASA1 SH2 domains, the “recruitment of RASA1 SH2 domains” value is reported as “interacted”. In addition, the “recruitment of PLCG1 SH2 domains” value on PLCG1 SH2 domains was “interacted; also recorded: recruitment sites”. Moreover, the “interaction with SRC SH2 domain” value at SRC SH2 domain is recorded as “interacted”. Moreover, in experiment [1], the “recruitment of PIK3R (PI3KR) SH2 domains” value was “interacted; also recorded: relatively high affinity”.

Consider YSGPXGDMRLETd [AR Tyr(P)-534], for which, in experiment [2], the “recruitment of c-Src family kinase SH2 domains” value is “did not recruit”. Further, the “recruitment of PIK3R3 (C-terminal domain)” value in [3] is on record as “did recruit”. In addition, the “recruitment of PLCG1 (NC tandem domain)” value in experiment [4] is recorded as “did recruit”. The “recruitment across the SH2 domain panel” value in [5] is “interacted with few SH2 domains”.
